Screening results as filed in PubChem.
STAT1 act = activators of IFN-gamma induced STAT1 signaling. NIH 3T3 STAT1-luciferase reporter, luminescence; 100% = IFN-gamma alone, no compound. activation (% of control), % at 5.5 µM. 200,000 tested, 2.6% active. AID 932;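 active = activation above the screen-wide mean activation plus 3 SD, cut at about 130% in these data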;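 note: raw ratio to IFN-gamma control signal so 100% means no change and 0% no light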
STAT1 blocker = inhibitors of IFN-gamma induced STAT1 signaling. 200,000 tested, 0.35% active. AID 920. NIH 3T3 STAT1-luciferase reporter, luminescence. inhibition, % at 5.5 µM;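 active = inhibition above a set limit, the mean inhibition across all tested compounds plus 3 SD, cut at about 34% in these data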;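 note: 0% = IFN-gamma with DMSO and 100% = IFN-gamma with 300 µM nifuroxazide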
NF-kB neuron act = NF-kB expression increase, human neuronal cells. NF-kB reporter expression; stronger effect = higher value. fold change at 12.5 µM. 190,000 tested, 1.6% active; in the data active = fold change above about 3.3
STAT3 blocker = reduces IL-6 driven STAT3 reporter signal | 190,000 tested, 0.89% active | U3A cells, IL-6 STAT3-luciferase reporter, luminescence; host cell line lacks STAT1 | AID 862 | inhibition, % at 5.5 µM;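 active = inhibition above the mean inhibition across all screened compounds plus 3 SD, cut at about 44% in these data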;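 note: 0% = DMSO only wells and 100% = 100 µM nifuroxazide control wells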
STAT3 act = activators of IL-6 induced STAT3 signaling | activation (% of control), % at 5.6 µM | U3A cells, IL-6 STAT3-luciferase reporter, luminescence; 100% = signal with IL-6 EC80 alone | 190,000 tested, 0.91% active;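 active = activation above the screen-wide mean of compound activation plus 3 SD, cut at about 130% in these data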;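 note: 0% = background luminescence of wells with medium and substrate only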
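Material: STAT3-luciferase reporter U3A cells; Probe or stimulus: IL-6 (33 ng/mL); Incubation: compound pre-incubation 1 h before IL-6, then 6 h stimulation at 37 °C; Technique: luminescence from STAT3-driven luciferase reporter; Evaluation: % activation versus median of IL-6-stimulated wells; Controls: IL-6-only high control.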
APP 5'UTR act = activates APP 5'UTR luciferase reporter; 190,000 tested, 1% active; SH-SY5Y APP 5'UTR luciferase reporter, luminescence; zero percent = DMSO vehicle wells; activation, % at 2 µM;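 active = activation above a set limit, based on mean plus 3 SD of controls, cut at about 140% in these data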
Starred values were filed as active, the others as inactive; x = no result shown. Compounds with a hit are over-represented: about 4.9% of the library has one in this group of screens.

SMILES	STAT1 act	STAT1 blocker	NF-kB neuron act	STAT3 blocker	STAT3 act	APP 5'UTR act
Cc1ccc(/C=N/NC(=O)c2ccoc2C)o1	132*	-36	1.7	-10	109	28
C/C(=N\NC(=O)c1ccccc1F)c1ccc2c(c1)Nc1ccccc1S2	132*	-35	1.4	-1	97	44
O=C1NC2(C=Cc3c(ccc4ccccc34)O2)Oc2ccccc21 (configuration not stated)	141*	-46	1.5	-17	114	3
Cc1ccsc1/C=N\NC(=O)c1n[nH]c2c1CCC2	121	-23	4.8*	38	67	26
CCOC(=O)C(C)On1c(-c2ccc(Cl)cc2)nc2ccc([N+](=O)[O-])cc21 (configuration not stated)	133*	-36	5.8*	-8	113	68
O=c1[nH]c2ccccc2nc1CCc1ccccc1	145*	-52	1.1	12	92	15
Cn1c(-c2sc(=S)n(-c3ccccc3)c2N)nc2ccccc21	103	-3	1.5	-38	133*	-2
COc1cccc(C(=O)/C=C/Nc2ccc(S(=O)(=O)Nc3cccc(C(C)=O)c3)cc2)c1	86	15	0.57	22	84	-2
O=C(CC1Nc2c3ccccc3nc(=S)n2C1=O)NC1CCCCC1 (configuration not stated)	98	1	1.3	4	99	13
COc1ccc(C(=O)CSc2ccc(-c3ccccc3)nn2)cc1	100	0	1.3	0	96	8
CN(C)c1ccc(C=Nc2ccc(N(C)C)cc2)cc1	144*	-50	0.93	-11	112	175*
COc1cccc(NC(=O)COc2ccccc2C(N)=O)c1	134*	-43	3.1	11	93	87
Cc1ccc(C(=O)Nc2ncc(Cc3ccccc3)s2)o1	121	-23	1.3	35	73	205*
Cc1cc2nccc(-c3ccccn3)n2n1	106	-6	1.2	-1	101	5
COc1ccc(/C(C)=N/Nc2cccc(C(=O)O)c2)cc1OC	107	-9	1.1	-5	112	217*
Cc1nc(NC2=NCN(CC3CCCO3)CN2)nc2ccccc12 (configuration not stated)	94	7	x	5	101	-4
CCOc1cc(N2CCOCC2)c(OCC)cc1NC(=O)c1c(-c2ccccc2Cl)noc1C	94	7	0.82	0	104	-3
CNc1nc(-c2ccc([N+](=O)[O-])cc2)cs1	137*	-40	2.1	23	84	34
Cc1ccc(Nc2nc(N)nc(CC#N)n2)cc1	137*	-40	1.5	-3	106	43
O=C(c1ccco1)N1CCN(Cc2cccc([N+](=O)[O-])c2)CC1	94	6	1	5	97	-10
Cn1nc(C(=O)N2CCN(S(=O)(=O)/C=C/c3ccccc3)CC2)c2ccccc2c1=O	94	6	0.89	2	94	-3
CCCCCCCCSc1nnc(CSc2nc3nc(C)cc(C)n3n2)o1	102	-2	0.86	8	98	3
Cc1cc(C(=O)CSc2ncccn2)c(C)n1Cc1ccco1	86	15	4.3*	41	70	141*
Nc1nc2c(s1)COc1ccccc1-2	104	-7	1.4	-28	126	5
Nc1cc(-c2ccc(Cl)cc2)nn1-c1ccccc1	149*	-51	2.6	11	91	88
O=C(Oc1ccc(-c2cn3c(n2)SCC3)cc1)c1ccccc1	110	-11	2.1	8	95	15
CC(C)CNS(=O)(=O)c1ccc(CCC(=O)N2CCC(C(N)=O)CC2)cc1	99	0	0.81	7	105	1
Cc1ccccc1OCc1nc(-c2ccc(Br)o2)no1	111	-12	1.6	12	98	17
COc1ccccc1C(=O)NNC(=O)c1ccccc1F	138*	-43	2.1	-42	133	60
